The values that follow come from PMC4256430 (Journal of immunology (Baltimore, Md. : 1950), 2010).

The test system of assay [1] is ERK phosphorylation in peritoneal Mϕs (WT and Fpr2^−/−). Kind of assay: ERK phosphorylation in Mϕs. Type of assay: cell-based, mouse. The settings on record: concentration range, 10 min at 37°C, n = 3; for ERK phosphorylation, Fpr2^−/− Mϕs: Fpr2^−/− Mϕs compared with WT. The procedure, abridged:
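Peritoneal macrophages from WT littermates and Fpr2−/− mice were equilibrated 30 min in Glutamax DMEM with penicillin/streptomycin, then exposed to ligand concentration ranges for 10 min at 37°C. Lysates underwent SDS-PAGE and PVDF transfer. Blots were probed overnight for phospho-p44/42 and total p44/42 (each 1:1000), with HRP anti-rabbit and ECL detection. Read-out was the phospho-/total ERK ratio, from three distinct cultures (Mann-Whitney U).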

For assay [2], the system named is IL-1β–induced Gr1^+ cell recruitment, WT and Fpr2^−/− mice. In words: IL-1β–induced air pouch, Gr1^+ cell. Type of assay: in vivo, mouse. The settings on record: 4 h; for inhibition of IL-1β-promoted Gr1^+ cell recruitment, WT: Ac2–26 dose-dependent, LXA4 and Cpd43 at anti-inflammatory doses, n = 6, p < 0.01.
The subject of a further assay is FPR2/ALX. The settings on record: ref [32]; cited from earlier work.
Assay [3] concerns Fpr2. Type of assay: binding, mouse. The note with it: WT Mϕs; [125I]-labeled W-peptide. The procedure, abridged: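 Primary peritoneal macrophages (10 × 10^6 cells/ml in PBS with Ca2+/Mg2+) were incubated with [125I]W-peptide tracer for 1 h on ice. Excess unlabeled W-peptide defined nonspecific binding; specific binding was calculated as total minus nonspecific. Cells were collected on GF/C filters by vacuum filtration and washed three times with ice-cold 10 mM Tris-HCl. Bound counts were read on a γ-counter. The experiment was repeated three times.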

Assay [4] relates to Fpr2. The note with it: cited from earlier work.
The test system of another assay is all FPRs. The note with it: in vitro experimental settings; ref [33]; cited from earlier work.
The test system of a further assay is Mϕs (WT and Fpr2^−/−). Kind of assay: Mϕ chemotaxis. It counts as cell-based, mouse. The note with it: 120 min, 37°C, 5-μm pores; for Mϕ chemotaxis, Fpr2^−/− compared with WT: Fpr2^−/− Mϕs, for fMLP at concentrations >1 μM. In short, it runs like this: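 Macrophages were either bone-marrow-derived (5 d in 20% FCS/30% L929-conditioned DMEM) or peritoneal cells elicited by Biogel (harvested 4 d after i.p. 2% P-100). Cells were suspended at 4 × 10^6/ml in RPMI 1640 with 0.1% BSA. 10^5 cells were placed above 5-μm polycarbonate filters, with stimuli below, for 120 min at 37°C/5% CO2. Migrated cells were quantified by 4 h alamarBlue fluorescence (ex 530–560, em 590 nm) against a macrophage standard curve. Three experiments, each in quadruplicate.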

Assay [5] concerns zymosan-elicited Gr1^+ cell influx, WT and Fpr2^−/− mice. In words: Zymosan-induced peritonitis, Gr1^+ cell recruitment. Type of assay: in vivo, mouse. The settings on record: 1 mg i.v. −10 min, zymosan 1 mg i.p., 4 h, n = 6, NS, mean ± SEM. The procedure, abridged: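 Peritonitis was induced in WT and Fpr2−/− mice with zymosan A, 1 mg i.p. in 0.5 ml PBS. Test protein (1 mg) was given i.v. 10 min before zymosan. Cavities were lavaged at 4 h with PBS containing 25 U/ml heparin and 0.3 mM EDTA. Gr1+ cell influx was quantified by Turk's differential counts and flow cytometry, with percentage of events multiplied by total count per cavity.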

In a further assay the test system is fpr1^−/− mice. The note with it: ref [42]; cited from earlier work.

Entries after “also recorded” stand apart in the source; their conditions may differ. Like-named read-outs stand apart in the source and are kept apart here. No end group written: not given here.

For `CC(C)c1c(NC(=O)Nc2ccc(Cl)cc2)c(=O)n(-c2ccccc2)n1C` [Cpd43], the “ERK phosphorylation, WT Mϕs” value in assay [1] is on record as “concentration-dependent rapid phosphorylation of ERK”. Further, the “effect on IL-1β-promoted cell recruitment, Fpr2^−/−” value (from here on “effect”) in assay [2] (Fpr2^−/− mice, i.v., air pouch) was “ineffective”. The “inhibition of IL-1β-promoted Gr1^+ cell recruitment, WT” value in assay [2] (WT mice, i.v., air pouch) is given as 50–75%. Moreover, the FPR2/ALX agonism entry in the assay on FPR2/ALX is recorded as “selective nonpeptidic FPR2/ALX agonist”.
Regarding WKYMVm [W-peptide], in the assay on Fpr2 [3], the “binding sites revealed by Scatchard plot” value was “both high- and low-affinity binding sites”. Further, in assay [1], the “ERK phosphorylation, Fpr2^−/− Mϕs” value is “absent” and the “ERK phosphorylation, WT Mϕs” value is recorded as “concentration-dependent rapid phosphorylation of ERK”. Moreover, the “ligand activity / affinity at Fpr2” value with Fpr2 [4] (high-affinity ligand, ref [30]) was “high-affinity ligand for Fpr2”.
For the molecule Ac-AMVSEFLKQAWIENEEQEYVVQTVK [Ac2–26], in the assay with all FPRs, the “activation of FPRs” value is “known to activate all FPRs”.
For the molecule `CCCCC[C@H](O)/C=C/C=C\C=C\C=C\[C@@H](O)[C@@H](O)CCCC(=O)O` [LXA4, lipoxin A4], the “effect” value in [2] (Fpr2^−/− mice, i.v., air pouch) was “ineffective”. In assay [2] (WT mice, i.v., air pouch), the “inhibition of IL-1β-promoted Gr1^+ cell recruitment, WT” value was 50–75%. The “activation of Fpr2” value in the assay on Fpr2 [4] (ref [23]) is “known to be activated”.
In the case of formyl-Met-Leu-Phe [fMLP], the “concentration for optimal Mϕ chemotaxis” value in the assay with Mϕs (WT and Fpr2^−/−) (mean of three experiments in quadruplicate) was 1 µM. Also, the “Mϕ chemotaxis, Fpr2^−/− compared with WT” value in the assay on Mϕs (WT and Fpr2^−/−) is “attenuated significantly”.
`C[C@@H]1C[C@H]2[C@@H]3CCC4=CC(=O)C=C[C@]4(C)[C@@]3(F)[C@@H](O)C[C@]2(C)[C@@]1(O)C(=O)COP(=O)([O-])[O-].[Na+].[Na+]` [dexamethasone, dexamethasone 21-phosphate disodium salt]: the “efficacy in air pouch, Fpr2^−/− mice” value in [2] (Fpr2^−/− mice, dexamethasone 0.5 mg/kg i.v. −1 h, IL-1β 20 ng) was “reduced efficacy”. The “Gr1^+ cell infiltrate into air pouch, WT” value in [2] (WT mice, dexamethasone 0.5 mg/kg i.v. −1 h, IL-1β 20 ng) is “significantly reduced”.

B1: hrAnxA1: GST-tagged human recombinant annexin A1, produced in Escherichia coli (protein, UniProt P04083 2-346, looked up)
Annexin A1: AMVSEFLKQAWFIENEEQEYVQTVKSSKGGPGSAVSPYPTFNPSSDVAALHKAIMVKGVDEATIIDILTKRNNAQRQQIKAAYLQETGKPLDETLKKALTGHLEEVVLALLKTPAQFDADELRAAMKGLGTDEDTLIEILASRTNKEIRDINRVYREELKRDLAKDITSDTSGDFRNALLSLAKGDRSEDFGVNEDLADSDARALYEAGERRKGTDVNVFNTILTTRSYPQLRRVFQKYTKYSKHDMNKVLDLELKGDIEKCLTAIVKCATSKPAFFAEKLHQAMKGVGTRHKALIRIMVSRSEIDMNDIKAFYQKMYGISLCQAILDETKGDYEKILVALCGGN
modifications: GST tag
As to B1, in assay [2] (Fpr2^−/− mice, i.v. −10 min, IL-1β 20 ng, NS), the “inhibition of PMN accumulation in air pouch, Fpr2^−/− mice” value is reported as 25–30%. In addition, in assay [2] (WT mice, i.v. −10 min, IL-1β 20 ng), the “inhibition of PMN accumulation in air pouch, dose dependence” value is given as “dose-response inhibition”. Besides, in assay [5], the “reduction of Gr1^+ cell content in peritoneal fluids, Fpr2^−/−” value is −5 ± 12%. Moreover, the “anti-migratory action in fpr1^−/− mice” value in the assay on fpr1^−/− mice was “a high proportion of the anti-migratory action of hrAnxA1 is retained”.

B2: SAA: serum amyloid A, purchased from PeproTech (protein, UniProt P0DJI8 19-122, looked up)
Serum amyloid A-1 protein: RSFFSFLGEAFDGARDMWRAYSDMREANYIGSDKYFHARGNYDAAKRGPGGAWAAEVITDARENIQRFFGHGAEDSLADQAANEWGRSGKDPNHFRPAGLPEKY
As to B2, in the assay on Mϕs (WT and Fpr2^−/−), the “Mϕ chemotaxis, Fpr2^−/− compared with WT” value is recorded as “absent”. Further, the “Mϕ chemotaxis, WT” value in the assay with Mϕs (WT and Fpr2^−/−) (WT Mϕs) is “promoted consistently”. Also, the “ERK phosphorylation, Fpr2^−/− Mϕs” value in assay [1] was “unchanged; also recorded: retained; also recorded: not diminished”. Besides, the “effect” value in assay [2] (Fpr2^−/− mice, i.v., air pouch) is reported as “did not share this response”. For the same molecule, the “increase in number of cells recruited by IL-1β over control” value in assay [2] (WT mice, i.v., air pouch, control values of 3.0 ± 0.4 × 10^6 per cavity) is 1.5 fold. The “activation of Fpr2” value in the assay on Fpr2 [4] (ref [22]) is recorded as “known to be activated”.
